ChEMBL document CHEMBL3259688, “Synthesis and structure-activity relationship studies of conformationally flexible tetrahydroisoquinolinyl triazole carboxamide and triazole substituted benzamide analogues as σ2 receptor ligands” (J Med Chem, 2014)

How the values were obtained:
[1] = target: Sigma non-opioid intracellular receptor 1 (Cavia porcellus, UniProt Q60492); experiment: Displacement of (+)-[3H]pentazocine from sigma-1 receptor in guinea pig brain membrane homogenate after 90 mins by liquid scintillation counting analysis; format: cell membranes
Sequence of Sigma non-opioid intracellular receptor 1 (Cavia porcellus, UniProt Q60492) (Q60492 whole entry): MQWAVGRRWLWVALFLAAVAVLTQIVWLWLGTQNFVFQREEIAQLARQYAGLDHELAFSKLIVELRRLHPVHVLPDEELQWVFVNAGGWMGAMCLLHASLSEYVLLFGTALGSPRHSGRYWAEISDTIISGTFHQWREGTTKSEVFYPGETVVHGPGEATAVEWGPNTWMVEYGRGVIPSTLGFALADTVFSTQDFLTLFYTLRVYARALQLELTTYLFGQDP
Method in brief: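 Nonspecific binding with cold haloperidol. Compounds from DMSO or ethanol, diluted in 50 mM Tris-HCl, 150 mM NaCl, 100 mM EDTA, pH 7.4. Stopped with ice-cold 10 mM Tris-HCl/150 mM NaCl pH 7.4, filtered on fiberglass, washed, scintillation counted.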

[2] = Displacement of [3H]DTG from sigma-2 receptor in rat liver membrane homogenate after 2 hrs by liquid scintillation counting analysis in presence of pentazocine; format: cell membranes
[3] = Selectivity ratio of Ki for sigma-1 receptor in guinea pig brain membrane homogenate to Ki for sigma-2 receptor in rat liver membrane homogenate; format: cell membranes
[4] = target: Sigma non-opioid intracellular receptor 1 (Homo sapiens, UniProt Q99720); experiment: Binding affinity to sigma-1 receptor (unknown origin)
Sequence of Sigma non-opioid intracellular receptor 1 (Homo sapiens, UniProt Q99720) (Q99720 whole entry): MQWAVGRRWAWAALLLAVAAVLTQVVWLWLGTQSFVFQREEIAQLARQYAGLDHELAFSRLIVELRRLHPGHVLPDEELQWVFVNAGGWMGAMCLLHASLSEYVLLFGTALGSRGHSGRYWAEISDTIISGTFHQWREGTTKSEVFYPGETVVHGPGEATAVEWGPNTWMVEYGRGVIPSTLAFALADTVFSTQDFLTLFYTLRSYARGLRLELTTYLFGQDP

[5] = Binding affinity to sigma-2 receptor (unknown origin); design: species or system Homo sapiens
Homo sapiens = organism: Homo sapiens; experiment: Selectivity ratio of Ki for sigma-1 receptor (unknown origin) to Ki for sigma-2 receptor (unknown origin)
[6] = Lipophilicity, log P of the compound; format: physicochemical; conditions: octanol/water
[7] = target: Sigma non-opioid intracellular receptor 1 (Mus musculus, UniProt O55242); experiment: Displacement of 5-bromo-N-(4-(3,4-dihydro-6,7-dimethoxyisoquinolin-2(1H)-yl)butyl)-2,3-dimethoxybenzamide from sigma-1 receptor in mouse EMT6 cell membranes after 60 mins by Scatchard plot analysis
Sequence of Sigma non-opioid intracellular receptor 1 (Mus musculus, UniProt O55242) (O55242 whole entry): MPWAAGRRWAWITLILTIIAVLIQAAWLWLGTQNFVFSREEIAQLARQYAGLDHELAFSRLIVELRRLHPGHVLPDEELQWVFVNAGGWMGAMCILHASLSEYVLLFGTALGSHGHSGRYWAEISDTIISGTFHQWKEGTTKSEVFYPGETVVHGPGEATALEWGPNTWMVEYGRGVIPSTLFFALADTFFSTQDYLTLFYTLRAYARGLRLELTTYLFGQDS

[8] = Displacement of 5-bromo-N-(4-(3,4-dihydro-6,7-dimethoxyisoquinolin-2(1H)-yl)butyl)-2,3-dimethoxybenzamide from sigma-2 receptor in mouse EMT6 cell membranes after 60 mins by Scatchard plot analysis
EMT6 = experiment: Selectivity ratio of Ki for sigma-1 receptor in mouse EMT6 cell membranes to Ki for sigma-2 receptor in mouse EMT6 cell membranes; format: cell-based
[9] = Displacement of [3H]DTG from sigma-2 receptor in human MCF7 cell membranes after 120 mins
[10] = Antagonist activity at sigma-2 receptor in mouse EMT6 cells assessed as inhibition of cell proliferation after 24 hrs by MTS assay; format: cell-based; conditions: EMT6, 24 h
Method in brief: (§1)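 EMT-6 mouse breast cancer cells grown in DMEM with 10% FBS and penicillin/streptomycin at 37 °C, 5% CO2. Seeded at 5 × 10^3 cells/well 24 h before dosing; serial dilutions from DMSO stocks, final DMSO ≤1.0%. Exposure 24 or 48 h, then MTS reagent 1–2 h at 37 °C, absorbance 490 nm vs untreated cells. EC50 from dose–response curves; triplicate wells, mean ± SEM of three independent experiments.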

[11] = Antagonist activity at sigma-2 receptor in mouse EMT6 cells assessed as inhibition of cell proliferation after 48 hrs by MTS assay; format: cell-based; conditions: EMT6, 48 h; method in brief: as §1

SMILES	Ki [1] [µM]	Ki [2] [nM]	Ratio Ki [3]	further results
COc1cc2c(cc1OC)CN(CCCCNC(=O)c1cn(Cc3ccc(OCCF)cc3)nn1)CC2	21.5	48.2	447	
CN1CC[C@]2(c3cccc(O)c3)CC/C(=C/c3ccc(Cl)c(Cl)c3)[C@@H]1C2				Ki [4]: 7.46 µM; Ki [5]: 13.4 nM; Ratio Ki (Homo sapiens): 557; logP [6]: 4.34
COc1cc2c(cc1OC)CN(CCNC(=O)c1cn(-c3ccccc3OC)nn1)CC2	15.5	150	103	
COc1cc2c(cc1OC)CN(CCCCNC(=O)c1cc(I)ccc1OCCF)CC2				logP [6]: 4.61; Ki [7]: 1300 nM; Ki [8]: 1.06 nM
COc1cc2c(cc1OC)CN(CCCCNC(=O)c1cn(-c3ccccc3OCCF)nn1)CC2	17.1	24	713	
COc1cccc(Cn2cc(C(=O)NCCN3CCc4cc(OC)c(OC)cc4C3)nn2)c1	80.1	214	373	
COc1cc2c(cc1OC)CN(CCCCNC(=O)c1cc(-n3cc(CN(C)C)nn3)ccc1OCCF)CC2	21.9	94	232	
COc1cc2c(cc1OC)CN(CCCCNC(=O)c1c[nH]nn1)CC2	11	1020	10.7	
COc1cc2c(cc1OC)CN(CCCCNC(=O)c1ccc(-c3cn(CCOCCOCCF)nn3)cc1)CC2	16	212	75	
COc1cc2c(cc1OC)CN(CCCCNC(=O)c1cc(-n3cc(CN(C)C)nn3)ccc1OC)CC2	22.4	56.8	395	
COc1cc2c(cc1OC)CN(CCCCNC(=O)c1cc(C)ccc1OCCF)CC2				logP [6]: 3.74; Ki [7]: 330 nM; Ki [8]: 6.59 nM; Ratio Ki (EMT6): 48
COc1cc2c(cc1OC)CN(CCCCNC(=O)c1cc(-n3cc(-c4cncn4C)nn3)ccc1OC)CC2	6.36	20.7	307	
COc1cc2c(cc1OC)CN(CCCCNC(=O)c1cn(Cc3cccc(O)c3)nn1)CC2	8.08	22.5	359	
COc1cc2c(cc1OC)CN(CCCCNC(=O)c1cn(Cc3cccc(OCCF)c3)nn1)CC2	46.3	62.1	744	
COc1ccccc1Cn1cc(C(=O)NCCN2CCc3cc(OC)c(OC)cc3C2)nn1	18.6	156	118	
COc1cccc2c1CCCC2CCCN1CCN(C2CCCCC2)CC1 (configuration not stated)				logP [6]: 5; Ki [9]: 0.28 nM
CN1CC[C@]2(c3cccc(O)c3)CC/C(=C/c3ccccc3)[C@@H]1C2				Ki [4]: 3.06 µM; Ki [5]: 16.5 nM; Ratio Ki (Homo sapiens): 185; logP [6]: 3.22
COc1cc2c(cc1OC)CN(CCCCNC(=O)c1cn(-c3ccccc3OC)nn1)CC2	13.1	1.5	8740	
Fc1ccc(-n2cc(CCCCN3CCC4(CC3)OCc3ccccc34)c3ccccc32)cc1 [SIRAMESINE]				Ki [5]: 0.12 nM; logP [6]: 6.07; EC50 [10]: 14.9 µM; EC50 [11]: 5.3 µM
COc1cccc(Cn2cc(-c3ccc(C(=O)NCCCCN4CCc5cc(OC)c(OC)cc5C4)cc3)nn2)c1	11.5	66.2	174	
COc1cccc(Cn2cc(-c3cccc(C(=O)NCCCCN4CCc5cc(OC)c(OC)cc5C4)c3)nn2)c1	1.75	66	26	

SMILES	Ki [1] [µM]	Ki [2] [nM]	Ratio Ki [3]	further results
COc1ccccc1Cn1cc(-c2ccc(C(=O)NCCCCN3CCc4cc(OC)c(OC)cc4C3)cc2)nn1	8.58	55	156	
COc1cc2c(cc1OC)CN(CCCCNC(=O)c1cn(Cc3ccccc3)nn1)CC2	4.48	12.4	361	
COc1ccccc1Cn1cc(C(=O)NCCCCN2CCc3cc(OC)c(OC)cc3C2)nn1	20.6	9.7	2120	
COc1ccc(Cn2cc(C(=O)NCCCCN3CCc4cc(OC)c(OC)cc4C3)nn2)cc1	3.35	5	669	
COc1cccc(Cn2cc(C(=O)NCCCCN3CCc4cc(OC)c(OC)cc4C3)nn2)c1	12.7	10.7	1180	
COc1cc2c(cc1OC)CN(CCCCNC(=O)c1cc(C)ccc1OC)CC2				logP [6]: 3.55; Ki [7]: 3080 nM
COc1ccc(Cn2cc(-c3ccc(C(=O)NCCCCN4CCc5cc(OC)c(OC)cc5C4)cc3)nn2)cc1	12.6	31.4	406	
COc1cc2c(cc1OC)CN(CCCCNC(=O)c1ccc(-c3cn(CCF)nn3)cc1)CC2	71.9	139	517	
COc1cccc(-n2cc(C(=O)NCCCCN3CCc4cc(OC)c(OC)cc4C3)nn2)c1	20.2	3	6730	
COc1ccc(-n2cc(C(=O)NCCN3CCc4cc(OC)c(OC)cc4C3)nn2)cc1	> 100	410	> 243	
C#CCOc1ccc(C#N)cc1C(=O)NCCCCN1CCc2cc(OC)c(OC)cc2C1	3.68	12.2	301	
COc1cc2c(cc1OC)CN(CCCCNC(=O)c1ccc(-c3cn(CCOCCF)nn3)cc1)CC2	14.7	137	107	
COc1cc2c(cc1OC)CN(CCCCNC(=O)c1cn(Cc3ccc(O)cc3)nn1)CC2	63.5	11.6	5480	
COc1cc2c(cc1OC)CN(CCCCNC(=O)c1cc(C#N)ccc1OCc1cn(CCF)nn1)CC2	14.1	31.9	442	
COc1cc2c(cc1OC)CN(CCCCNC(=O)c1cn(-c3ccc(OCCF)cc3)nn1)CC2	46.3	21.9	2120	
COc1ccc(Cn2cc(C(=O)NCCN3CCc4cc(OC)c(OC)cc4C3)nn2)cc1	84.5	93.2	906	
COc1cccc(-n2cc(C(=O)NCCN3CCc4cc(OC)c(OC)cc4C3)nn2)c1	76.7	180	426	
COc1ccc(-n2cc(C(=O)NCCCCN3CCc4cc(OC)c(OC)cc4C3)nn2)cc1	39.2	5.5	7120	EC50 [10]: > 200 µM; EC50 [11]: > 200 µM
COc1cc2c(cc1OC)CN(CCCCNC(=O)c1cc(-n3cc(COCCOCCF)nn3)ccc1OC)CC2	11.5	66	174	
COc1cc2c(cc1OC)CN(CCCCNC(=O)c1cn(-c3cccc(OCCF)c3)nn1)CC2	17.9	25.1	715	
